Measurements as given in ChEMBL document CHEMBL1955770, “Inhibition of S/G2 phase CDK4 reduces mitotic fidelity” (J Biol Chem, 2006).
Activity calls are given as the source filed them. The calls are words filed in the database; no cut-off is given here.

Legend:
[1] = target: Hepatocyte growth factor receptor (Homo sapiens, UniProt P08581); assay: Inhibition of c-Met using fluorescent substrate by IMAP assay
Outline: (§1)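 Run in-house using IMAP: phosphorylated fluorescent peptide substrate binds preferentially to immobilized metal beads, which quantifies kinase activity. ATP at 3× the Km of each enzyme.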

[2] = target: Insulin-like growth factor 1 receptor (Homo sapiens, UniProt P08069); assay: Inhibition of IGF1R using fluorescent substrate by IMAP assay; outline: as §1
[3] = tested on: HCT-116; assay: Cell cycle arrest in Rb-competent human HCT116 cells assessed as accumulation at S phase at 3 times IC90 after 24 hrs using BrdUrd staining by FACS analysis (Rvb =38 %); assay type: functional
[4] = target: Cyclin-dependent kinase 4 (Homo sapiens) (UniProt P11802); assay: Inhibition of CDK4-mediated Rb phosphorylation at ser 795 in human HCT116 cells at IC90 after 4 hrs by immunoblot analysis; assay type: cell-based; conditions: HCT-116
Outline: (§2)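 Asynchronous HCT-116 cells (DMEM, 3 mM HEPES, 10% serum, 37 °C, 5% CO₂) were given increasing inhibitor doses for 4 or 24 h. Lysis in NETN with phosphatase and protease inhibitors, then SDS-PAGE, nitrocellulose transfer and immunoblot for phospho-Rb (Ser-795) with HRP secondary and chemiluminescence.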

[5] = target: Cyclin-dependent kinase 4 (Homo sapiens) (UniProt P11802); assay: Inhibition of CDK4-mediated Rb phosphorylation at ser 795 in human HCT116 cells at 3 times IC90 after 4 hrs by immunoblot analysis; assay type: cell-based; conditions: HCT-116; outline: as §2
[6] = target: Cyclin-dependent kinase 4 (Homo sapiens) (UniProt P11802); assay: Inhibition of CDK4-mediated Rb phosphorylation at ser 795 in human HCT116 cells at IC50 after 24 hrs by immunoblot analysis; assay type: cell-based; conditions: HCT-116; outline: as §2
[7] = tested on: MDA-MB-453; assay: Antiproliferative activity against human MDA-MB-453 assessed as inhibition of S phase cells after 48 hrs by MTT assay; assay type: functional, cell-based; conditions: MDA-MB-453, 48 h
Outline: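 Cells grown in DMEM with 3 mM HEPES and 10% Serum Supreme at 37 °C, 5% CO2. Proliferation read by MTT assay 48 h after drug addition; IC50 given as mean of two separate determinations, each in duplicate.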

[8] = tested on: HeLa; assay: Cell cycle arrest in human HeLa cells assessed as accumulation at G1 phase at 2 uM treated 2 hr and measured 10 hr post double thymidine-synchrony release using propidium iodide staining by FACS analysis (reference value: 68 %); assay type: functional
[9] = tested on: HeLa; assay: Cell cycle arrest in human HeLa cells assessed as time delay in progression through mitosis at 2 uM treated 2 hr post double thymidine-synchrony release using propidium iodide staining by FACS analysis; assay type: functional
Outline: (§3)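 Cells harvested at set times post-release, fixed in 70% ethanol, stained with 5 μg/ml propidium iodide plus 0.5 mg/ml RNase A, and analysed by flow cytometry. Cell-cycle phase fractions calculated by ModFit.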

[10] = Cell cycle arrest in human SK-MEL-13 cells assessed as accumulation at G1 phase at 2 uM treated 1 hr and measured 12 hr post double hydroxyurea-synchrony release using propidium iodide staining by FACS analysis (reference value: 40 %); assay type: functional, cell-based
Outline: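 SK-Mel-13 cells synchronized with 2 mM hydroxyurea, then treated with 2 μM CDK4 inhibitor or left untreated 1 h after release. Harvested at indicated times post-release, ethanol-fixed, propidium iodide/RNase stained, and DNA content read by FACS. Proportions of G1, S and G2/M cells derived with ModFit.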

[11] = tested on: A2058; assay: Cell cycle arrest in human A2058 cells assessed as accumulation at G1 phase at 2 uM treated 1 hr and measured 8 hr post double hydroxyurea-synchrony release using propidium iodide staining by FACS analysis; assay type: functional
[12] = tested on: A2058; assay: Cell cycle arrest in human A2058 cells assessed as accumulation at S phase at 2 uM treated 1 hr and measured 12 hr post double hydroxyurea-synchrony release using propidium iodide staining by FACS analysis (reference value: 47 %); assay type: functional
[13] = tested on: A2058; assay: Cell cycle arrest in human A2058 cells assessed as accumulation at G2/M phase at 2 uM treated 1 hr and measured 12 hr post double hydroxyurea-synchrony release using propidium iodide staining by FACS analysis (reference value: 39 %); assay type: functional
[14] = tested on: HeLa; assay: Cell cycle arrest at G2 phase in human HeLa cells assessed as delay in phosphotyrosine 15 CDK2 accumulation at 2 uM treated at early S phase measured after 6-14 hr post thymidine-synchrony release by immunoblot method; assay type: functional, cell-based
Outline: (§4)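 HeLa cells synchronized by double thymidine block and released, treated with 2 μM inhibitor in early S phase, or left untreated. Harvested at set times after release, lysed in NETN with phosphatase and protease inhibitors, run on SDS-PAGE and immunoblotted for cyclin B1 and phosphotyrosine 15 CDK1/2, with cyclin D3 as loading control. Detection by HRP secondary and ECL.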

[15] = tested on: HeLa; assay: Cell cycle arrest at G2 phase in human HeLa cells assessed as effect on CCNB1 accumulation at 2 uM treated at early S phase measured after 6-14 hr post thymidine-synchrony release by immunoblot method; assay type: functional, cell-based; outline: as §4
[16] = tested on: HeLa; assay: Cell cycle arrest at G2 phase in human HeLa cells at 2 uM treated 8 hr and measured 12 hr post-synchrony release using Propidium iodide staining by FACS analysis in presence of p38 MAPK inhibitor SB203580; assay type: functional, cell-based
[17] = tested on: RKO; assay: Toxicity in human RKO cells at IC50 after 3 days by MTT assay; assay type: cell-based; conditions: 72 h
[18] = tested on: COLO 205; assay: Toxicity in human COLO205 cells at IC50 after 3 days by MTT assay; assay type: cell-based; conditions: colo 205, 72 h
[19] = tested on: HCT-116; assay: Toxicity in human HCT116 cells at 8 uM by MTT assay; assay type: cell-based; conditions: hct-116, 8 µM
[20] = tested on: MDA-MB-435; assay: Toxicity in human MDA-MB-435 cells at 8 uM by MTT assay; assay type: cell-based; conditions: mda-mb-435, 8 µM
[21] = tested on: NCI-H460; assay: Toxicity in human H460a cells at 8 uM by MTT assay; assay type: cell-based; conditions: nci-h460, 8 µM
[22] = tested on: HeLa; assay: Cell cycle arrest in synchronized human HeLa cells assessed as delay in mitotic entry at 2 uM by time-lapse microscopy (reference value: 8-9 hrs); assay type: functional
[23] = tested on: HeLa; assay: Cell cycle arrest in synchronized human HeLa cells assessed as large multinuclear cell formation at 2 uM by time-lapse microscopy; assay type: functional, cell-based
[24] = tested on: HeLa; assay: Cell cycle arrest in human HeLa cells assessed as delay in progression into mitosis at 2 uM measured after 8 to 20 hr post hydroxyurea-synchrony release by time-lapse microscopy; assay type: functional, cell-based
[25] = tested on: HeLa; assay: Cell cycle arrest in human HeLa cells assessed as accumulation at G1 phase at 2 uM treated 4 hr and measured 8 hr post double thymidine-synchrony release using propidium iodide staining by FACS analysis (reference value: 6 %); assay type: functional
[26] = tested on: HeLa; assay: Cell cycle arrest in human HeLa cells assessed as accumulation at G2/M phase at 2 uM treated 6 hr and measured 8 hr post double thymidine-synchrony release using propidium iodide staining by FACS analysis (reference value: 86 %); assay type: functional; outline: as §3
[27] = tested on: HeLa; assay: Cell cycle arrest in human HeLa cells assessed as accumulation at S phase at 2 uM treated 6 hr and measured 10 hr post double thymidine-synchrony release using propidium iodide staining by FACS analysis (reference value: 1 %); assay type: functional; outline: as §3
[28] = tested on: HeLa; assay: Cell cycle arrest in human HeLa cells assessed as accumulation at G2/M phase at 2 uM treated 6 hr and measured 10 hr post double thymidine-synchrony release using propidium iodide staining by FACS analysis (reference value: 31 %); assay type: functional; outline: as §3

Sequence of Cyclin-dependent kinase 4 (Homo sapiens) (P11802 whole entry): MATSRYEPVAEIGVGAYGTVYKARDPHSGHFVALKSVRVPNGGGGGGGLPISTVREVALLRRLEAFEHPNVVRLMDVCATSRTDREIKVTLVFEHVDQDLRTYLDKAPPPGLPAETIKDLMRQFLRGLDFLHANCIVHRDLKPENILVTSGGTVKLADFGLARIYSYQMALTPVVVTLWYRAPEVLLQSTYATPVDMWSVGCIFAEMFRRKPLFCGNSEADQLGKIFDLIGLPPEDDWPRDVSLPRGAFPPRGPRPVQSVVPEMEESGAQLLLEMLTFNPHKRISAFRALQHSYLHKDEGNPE
Sequence of Hepatocyte growth factor receptor (P08581 whole entry): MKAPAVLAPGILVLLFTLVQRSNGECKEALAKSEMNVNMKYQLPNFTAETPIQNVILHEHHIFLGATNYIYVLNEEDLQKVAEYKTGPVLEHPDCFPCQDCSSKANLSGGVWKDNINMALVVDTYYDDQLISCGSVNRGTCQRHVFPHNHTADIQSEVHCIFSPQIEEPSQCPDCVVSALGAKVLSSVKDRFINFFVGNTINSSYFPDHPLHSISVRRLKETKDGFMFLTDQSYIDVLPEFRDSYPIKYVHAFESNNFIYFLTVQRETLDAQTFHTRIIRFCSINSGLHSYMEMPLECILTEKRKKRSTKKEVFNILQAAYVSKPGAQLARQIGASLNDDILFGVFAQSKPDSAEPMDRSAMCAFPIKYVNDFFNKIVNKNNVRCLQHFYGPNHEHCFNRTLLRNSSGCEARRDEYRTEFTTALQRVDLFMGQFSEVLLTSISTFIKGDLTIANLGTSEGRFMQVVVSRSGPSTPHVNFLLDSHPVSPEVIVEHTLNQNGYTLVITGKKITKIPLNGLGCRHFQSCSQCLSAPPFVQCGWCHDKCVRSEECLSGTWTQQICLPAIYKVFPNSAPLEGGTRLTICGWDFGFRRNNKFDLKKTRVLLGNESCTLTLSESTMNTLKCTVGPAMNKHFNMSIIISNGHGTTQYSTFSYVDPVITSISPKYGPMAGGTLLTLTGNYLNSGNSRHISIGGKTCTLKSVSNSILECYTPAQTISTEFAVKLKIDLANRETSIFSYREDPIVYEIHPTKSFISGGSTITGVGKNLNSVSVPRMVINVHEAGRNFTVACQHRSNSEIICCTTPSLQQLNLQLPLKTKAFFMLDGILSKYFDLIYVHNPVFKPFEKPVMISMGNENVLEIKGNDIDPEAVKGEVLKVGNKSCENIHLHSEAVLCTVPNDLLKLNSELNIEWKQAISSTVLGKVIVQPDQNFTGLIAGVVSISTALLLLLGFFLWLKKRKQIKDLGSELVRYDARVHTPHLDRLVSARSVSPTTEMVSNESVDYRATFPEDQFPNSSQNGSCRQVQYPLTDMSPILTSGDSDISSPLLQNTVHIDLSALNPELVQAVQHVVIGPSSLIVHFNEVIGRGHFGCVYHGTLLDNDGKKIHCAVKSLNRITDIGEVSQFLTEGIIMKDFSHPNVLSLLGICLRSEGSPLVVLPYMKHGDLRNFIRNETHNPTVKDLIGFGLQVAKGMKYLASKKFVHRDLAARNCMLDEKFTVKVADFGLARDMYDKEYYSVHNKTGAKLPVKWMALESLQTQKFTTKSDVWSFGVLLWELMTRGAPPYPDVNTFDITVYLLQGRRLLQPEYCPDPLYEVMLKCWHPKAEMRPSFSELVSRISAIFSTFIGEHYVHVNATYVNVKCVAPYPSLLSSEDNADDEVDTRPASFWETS
Sequence of Insulin-like growth factor 1 receptor (P08069 31-736 limits assumed): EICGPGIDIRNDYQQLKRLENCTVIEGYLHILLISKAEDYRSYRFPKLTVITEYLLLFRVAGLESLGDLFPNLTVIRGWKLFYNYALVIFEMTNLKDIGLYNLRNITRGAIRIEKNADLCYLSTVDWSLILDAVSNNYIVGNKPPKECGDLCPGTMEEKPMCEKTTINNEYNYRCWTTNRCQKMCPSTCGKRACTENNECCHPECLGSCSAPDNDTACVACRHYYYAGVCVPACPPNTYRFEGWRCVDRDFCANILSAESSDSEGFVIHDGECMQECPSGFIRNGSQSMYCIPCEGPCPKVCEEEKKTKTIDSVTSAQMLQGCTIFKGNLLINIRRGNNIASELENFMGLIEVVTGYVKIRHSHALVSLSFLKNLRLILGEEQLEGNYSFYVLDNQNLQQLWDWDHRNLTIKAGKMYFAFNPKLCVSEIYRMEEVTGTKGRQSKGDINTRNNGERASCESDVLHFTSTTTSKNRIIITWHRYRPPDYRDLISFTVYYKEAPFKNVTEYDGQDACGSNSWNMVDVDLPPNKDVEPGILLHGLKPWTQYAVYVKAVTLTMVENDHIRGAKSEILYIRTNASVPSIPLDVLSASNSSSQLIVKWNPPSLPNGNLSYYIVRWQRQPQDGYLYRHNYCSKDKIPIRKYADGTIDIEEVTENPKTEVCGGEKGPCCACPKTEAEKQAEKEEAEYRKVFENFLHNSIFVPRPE
Sequence of Insulin-like growth factor 1 receptor (P08069 741-1367 limits assumed): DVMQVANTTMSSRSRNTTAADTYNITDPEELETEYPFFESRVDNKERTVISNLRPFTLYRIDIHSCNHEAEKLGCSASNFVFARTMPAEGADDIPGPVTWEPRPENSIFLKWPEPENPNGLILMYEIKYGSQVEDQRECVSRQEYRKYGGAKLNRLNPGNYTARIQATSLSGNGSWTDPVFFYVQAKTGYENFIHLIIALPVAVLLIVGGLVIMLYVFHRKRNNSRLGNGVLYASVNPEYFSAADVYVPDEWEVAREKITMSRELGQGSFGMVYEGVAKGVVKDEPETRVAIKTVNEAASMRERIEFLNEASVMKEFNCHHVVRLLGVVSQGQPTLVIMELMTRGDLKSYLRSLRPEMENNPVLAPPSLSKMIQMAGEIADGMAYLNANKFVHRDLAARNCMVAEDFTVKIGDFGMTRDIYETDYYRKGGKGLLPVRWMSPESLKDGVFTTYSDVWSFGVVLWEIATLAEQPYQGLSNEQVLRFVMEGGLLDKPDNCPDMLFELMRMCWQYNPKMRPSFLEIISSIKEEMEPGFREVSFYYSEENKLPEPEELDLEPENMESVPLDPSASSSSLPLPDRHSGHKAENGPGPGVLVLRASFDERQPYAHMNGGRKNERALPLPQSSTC

IC50 [1] [µM] | IC50 [2] [µM] | inhibition [4] | inhibition [5] | inhibition [6] | IC50 [7] [µM] | Compound | Activity [3] [%] | Activity [8] [%] | Time [9] [h] | Activity [10] [%] | Activity [11] [%] | Activity [12] [%] | Activity [13] [%] | Activity [14] | Activity [15] | Activity [16] | Activity [17] | Activity [18] | Activity [19] | Activity [20] | further results
> 20 | 20 | Active | Active | Active | 0.71 | COc1cccc(C(=O)c2sc(Nc3ccc(N4CCN(C(C)C)CC4)cc3)nc2N)c1 | 4 | 4 | 4 | 13 | 8 | 40 | 60 | Active | inactive | Active | Toxic | Toxic | Toxic | Toxic | Activity [21]: Toxic; Time [22]: 11 h; Activity [23]: Active; Activity [24]: Active; Activity [25]: 5%; Activity [26]: 88%; Activity [27]: 1%; Activity [28]: 43%
> 20 | 22 | Active | Active | Active | 1.45 | CN1CCN(c2ccc(Nc3nc(N)c(C(=O)c4ccc5c(c4)OCCO5)s3)cc2)CC1 | 4 | 4 | 4 | 13 | 8 | 40 | 60 | Active | inactive | Active | Toxic | Toxic | Toxic | Toxic | Activity [21]: Toxic; Time [22]: 11 h; Activity [23]: Active; Activity [24]: Active; Activity [25]: 5%; Activity [26]: 88%; Activity [27]: 1%; Activity [28]: 43%
